How the values were obtained:
[1] = target: Human immunodeficiency virus type 1 reverse transcriptase (Human immunodeficiency virus 1, UniProt Q72547); assay: Ability to inhibit HIV-1 Reverse Transcriptase (RT) using an rC-dG template/primer
MT4 [2] = assay: Concentration of compound which inhibited greater than 95% the spread of infection of cultured MT-4 cells; type: functional, Homo sapiens
Method in brief: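 MT-4 cells infected with HIV-1 strain IIIb. The spread of infection was measured by p24 core antigen ELISA. The CIC95 is the lowest compound concentration that inhibited spread of infection by more than 95%.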

MT4 [3] = assay: Compound was evaluated for the anti-viral activity against cultured MT-4 cells; type: functional, Homo sapiens

O=C1Nc2ccc(Cl)cc2C(C#Cc2cccnc2)(C2CC2)N1 (stereo not drawn)
IC50 [1]: 64.5 nM

O=C1Nc2ccc(Cl)cc2C(C#Cc2ccccc2)(C2CC2)N1 (stereo not drawn)
IC50 [1]: 17.7 nM | ClC95 (MT4 [2]): 100 nM

CC(C)=CCN1Cc2cccc3nc(S)n(c23)C[C@H]1C
IC50 [1]: 70 nM | ClC95 (MT4 [3]): 200 nM

O=C1Nc2ccc(Cl)cc2C(C#Cc2ccccn2)(C2CC2)N1 (stereo not drawn)
IC50 [1]: 23.2 nM | ClC95 (MT4 [2]): 25 nM

CN1C(=O)Nc2ccc(Cl)cc2C1(C#Cc1ccccn1)C1CC1 (stereo not drawn)
IC50 [1]: 19.6 nM

Cc1ccnc2c1NC(=O)c1cccnc1N2C1CC1 [NEVIRAPINE]
ClC95 (MT4 [3]): 100 nM

O=C1Nc2ccc(Cl)cc2C(C#Cc2ccccc2[N+](=O)[O-])(C2CC2)N1 (stereo not drawn)
IC50 [1]: 12.8 nM

O=C1Nc2ccc(Cl)cc2[C@@](C#Cc2ccccn2)(C2CC2)N1
IC50 [1]: 12 nM

N#Cc1ccccc1C#CC1(C2CC2)NC(=O)Nc2ccc(Cl)cc21 (stereo not drawn)
IC50 [1]: 10.8 nM | ClC95 (MT4 [3]): 12 nM

CCc1cc(NCc2nc3c(Cl)ccc(Cl)c3o2)c(O)nc1C [L-697661]
ClC95 (MT4 [3]): 50 nM

O=C1Nc2ccc(Cl)cc2C(C#Cc2ncccn2)(C2CC2)N1 (stereo not drawn)
IC50 [1]: 130 nM

O=C1Nc2ccc(Cl)cc2C(C#Cc2ccncc2)(C2CC2)N1 (stereo not drawn)
IC50 [1]: 450 nM

O=C1Nc2ccc(Cl)cc2C(C#Cc2cncnc2)(C2CC2)N1 (stereo not drawn)
IC50 [1]: 1500 nM

O=C1Nc2ccc(Cl)cc2C(C#Cc2cnccn2)(C2CC2)N1 (stereo not drawn)
IC50 [1]: 270 nM

O=C1Nc2ccc(Cl)cc2C(C#Cc2nccs2)(C2CC2)N1 (stereo not drawn)
IC50 [1]: 10.9 nM | ClC95 (MT4 [3]): 12 nM

O=C1Nc2ccc(Cl)cc2[C@](C#Cc2ccccn2)(C2CC2)N1
IC50 [1]: 9300 nM

O=C1Nc2ccc(Cl)cc2C(C#Cc2ccco2)(C2CC2)N1 (stereo not drawn)
IC50 [1]: 9.2 nM

O=C1Nc2ccc(Cl)cc2C(C#Cc2cc([N+](=O)[O-])ccn2)(C2CC2)N1 (stereo not drawn)
IC50 [1]: > 10000 nM

Source: ChEMBL document CHEMBL1127598, “Synthesis of a series of 4-(arylethynyl)-6-chloro-4-cyclopropyl-3,4-dihydroquinazolin-2(1H)-ones as novel non-nucleoside HIV-1 reverse transcriptase inhibitors” (J Med Chem, 1994)
